Screens: PubChem BioAssay, several laboratories
SUMO Mot1 rescue – blocks SUMOylation pathway, rescuing yeast Mot1-301 growth | hit rate 1% among 320,000 | S. cerevisiae Mot1-301 growth rescue, ATP luminescence, 38.5C; percent above DMSO median, 100 means doubled | growth rescue, % at 18.8 µM;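 active = every valid replicate shows activation above 250% relative to neutral control wells; inactive = the rest, any valid replicate at or below 250%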
HIF activator – HIF pathway transcriptional activation; U2OS HRE-luciferase reporter, luminescence; normalized: DMSO 0%, desferrioxamine 100%; activation, % at 7.5 µM (by protocol); hit rate 0.32% among 300,000;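 active = mean activation of at least 10% of the iron chelator positive control signal, with at least half of replicates also reaching 10%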
GASC-1 inh – inhibitors of human GASC-1 (JMJD2C) demethylase; inhibition, % at 2.35 µM; AID 2099; Q9H3R0; hit rate 0.069% among 330,000; GST-JMJD2C(1-420) H3K9me3 demethylation, DELFIA europium;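 active = more than half of a compound's replicate wells show inhibition beyond 50%, single wells judged on their own value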;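 note: signal counts dimethyl H3K9 product captured on neutravidin plate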
Target sequence (Q9H3R0 1-420 limits assumed): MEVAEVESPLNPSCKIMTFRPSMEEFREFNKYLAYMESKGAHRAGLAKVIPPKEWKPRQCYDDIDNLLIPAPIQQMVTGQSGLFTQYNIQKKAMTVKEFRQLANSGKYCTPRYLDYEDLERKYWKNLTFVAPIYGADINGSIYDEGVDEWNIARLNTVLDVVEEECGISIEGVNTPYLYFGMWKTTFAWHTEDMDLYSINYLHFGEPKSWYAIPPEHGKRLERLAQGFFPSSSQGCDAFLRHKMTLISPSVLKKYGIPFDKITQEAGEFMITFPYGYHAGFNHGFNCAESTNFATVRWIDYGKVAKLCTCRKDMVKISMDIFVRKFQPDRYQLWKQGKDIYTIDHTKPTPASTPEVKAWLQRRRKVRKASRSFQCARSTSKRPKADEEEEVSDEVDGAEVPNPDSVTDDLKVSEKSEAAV
T cell modulator – T cell immune modulators affecting CD8 T cell-vesicle binding; response (vesicle binding), % at 7 µM; 2C CD8+ T cell-vesicle binding, flow cytometry; active compounds read low; hit rate 0.068% among 330,000;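 active = response, share of CD8 T cells binding vesicles, and their 90th percentile fluorescence all below set limits, cut at about 80% in these data, passing the limit was not always enough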;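 note: values below 100% mean blocked vesicle binding to the CD8+ T cells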
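Read-out – percent CD8+ FL2 mean versus row control · System – murine 2C transgenic CD8+ T lymphocytes · Times – 1.5 h cell–vesicle binding at 37 °C, then 20 min icy labelling · Control set – naked vesicles low, QL9 vesicles with vehicle high · Detection – cytometric PE anti-B7-1 and Alexa647 anti-CD8 signals after 1% paraformaldehyde fixation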
Mot1 SUMO dose – SUMO pathway inhibitors in yeast Mot1-301 growth. 2,300 tested, under 10 active. growth activity, percent, % at 42 µM. shares compounds with SUMO Mot1 rescue. S. cerevisiae Mot1-301 galactose growth, ATP luminescence, 24 h; -100 = growth of slx-deleted rescue strain. AID 493004;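 active = Signal drops as the depositor expects, and the fitted half-maximal dose is no more than ten times the top valid tested dose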;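 note: more negative values mean stronger growth rescue toward the control strain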
Hits are given with their value; – = inactive; · = no result given; + = active, no number. Only some compounds are listed: those with a hit (about 1.4% of all), similar ones and a draw of the others.

SMILES | SUMO Mot1 rescue | HIF activator | GASC-1 inh | T cell modulator | Mot1 SUMO dose
O=C(O)c1cc(Oc2ccc(C(F)(F)F)cc2Cl)ccc1[N+](=O)[O-] | 514 | – | – | – | –
O=C(CF)NC(NC(=S)Nc1ccccc1O)C(Cl)(Cl)Cl (configuration not stated) | – | – | – | – | ·
COc1ccc(N/N=C/c2c(O)n(-c3cccc(C)c3)c(=O)[nH]c2=O)cc1 | – | – | – | – | ·
CC1CN=C(NCc2ccccc2)S1 (configuration not stated) | 679 | – | – | – | –
Cc1cccc(N=Nc2ccc(N(C)C)cc2)c1 | 736 | – | – | – | –
COc1ccccc1-n1c(O)c(/C=C2\C=Nc3ccccc32)c(=O)[nH]c1=O | 562 | – | – | – | –
CN(C=O)CP(=O)(O)CN(C)C=O | 570 | – | – | – | –
CC(C)CC12CN3CCN(CC(C3)C1O)C2 (configuration not stated) | – | – | – | – | ·
Cc1ccc(O)c(C)c1 | 389 | · | – | – | –
CCOC(=O)c1ccc(NC(=O)N2CC3CC(C2)c2cccc(=O)n2C3)cc1 (configuration not stated) | – | – | – | – | ·
COc1cc(N2CCOCC2)ccc1C=C1C(=O)NC(=O)NC1=O | – | – | – | – | ·
COc1ccc2[nH]c(C)c(CCNCc3cn(C)c4ccccc34)c2c1 | – | · | – | – | ·
C[C@@H]1C(=O)O[C@@H]2[C@H](O)C34[C@@H]5OC(=O)C3(O[C@H]3OC(=O)[C@H](O)C34[C@H](C(C)(C)C)[C@H]5O)[C@@]12O (some centres not stated) | – | – | – | – | ·
O=c1[nH]c(O)c(N=Nc2cc([N+](=O)[O-])ccc2O)c(=O)[nH]1 | 649 | – | – | – | –
Cc1cccc(C#N)c1 | – | · | – | – | ·
Cn1cc(C(=O)Cc2ccccc2)c2ccccc21 | 671 | – | – | – | –
Cc1cccc(N/N=C/c2c(O)[nH]c(=S)[nH]c2=O)c1 | 376 | – | – | · | –
CN1C(=O)C(=Cc2cn(CC(=O)N3CCCC3)c3ccccc23)C(=O)N(C)C1=O | + | – | – | – | –
CCOP(=O)(OCC)C(NC(=O)c1cccc([N+](=O)[O-])c1)C(Cl)(Cl)Cl (configuration not stated) | 710 | – | – | – | –
CC(=O)N1CC(=O)Nc2ccc(Cl)cc2C1c1ccccc1 (configuration not stated) | + | – | – | – | –
Cc1cc(Oc2cc(NN3CCCCC3)c([N+](=O)[O-])cc2[N+](=O)[O-])ccc1[N+](=O)[O-] | 752 | – | – | – | –
O=[N+]([O-])c1ccccc1CN1CC=C(c2ccc(F)cc2)CC1 | + | – | – | – | –
COc1ccc(-c2cc(-c3ccccc3)[n+](C)c(-c3ccccc3)c2)cc1 | – | – | – | – | ·
CNCCc1nc(N)n[nH]1 | – | – | – | – | ·
O=[N+]([O-])c1ccc(N2CCCC2)c(F)c1Br | – | – | – | – | ·
SMILES | SUMO Mot1 rescue | HIF activator | GASC-1 inh | T cell modulator | Mot1 SUMO dose
CC1CN=C(NCc2ccccc2Cl)S1 (configuration not stated) | – | – | – | – | ·
O=[N+]([O-])c1cccc(CN2CC=C(c3ccc(F)cc3)CC2)c1 | – | – | – | – | ·
CN(C)/C=C1/C(=O)NC(=O)N(CCNc2ncc(C(F)(F)F)cc2Cl)C1=O | – | – | – | – | ·
Cc1sc(-n2c(C)cc(C=C3C(=O)NC(=O)NC3=O)c2C)c(C#N)c1C | 486 | – | – | – | –
O=C1NC(=O)C(=Cc2ccc(N3CCOCC3)cc2)C(=O)N1 | 505 | – | – | – | –
Cc1ccccc1Cc1c(C)nc2nc(SCC(=O)N3CCC4(CC3)OCCO4)nn2c1C | – | – | – | – | ·
COc1cc(O)c(C(=O)O)c(-c2cc(O)c(O)cc2C)c1 | – | – | – | – | ·
C[n+]1c(-c2ccccc2)cc(CCCCc2cc(-c3ccccc3)[n+](C)c(-c3ccccc3)c2)cc1-c1ccccc1 | 368 | · | · | – | –
Cc1ccc(C2=NCC(=O)Nc3ccc(Br)cc32)cc1 | – | – | – | – | ·
O=C(c1ccccc1)C(CN1CCCC1)c1ccccc1 (configuration not stated) | 560 | – | – | – | –
Cc1cc(C)n(CCOC(=O)C2C(C=C(Cl)Cl)C2(C)C)n1 (configuration not stated) | 905 | – | – | – | –
CC(C)(O)C(=O)Nc1ccc([N+](=O)[O-])c(C(F)(F)F)c1 | – | · | – | – | ·
CCOP(=O)(OCC)C(NC(=O)c1ccccc1C)C(Cl)(Cl)Cl (configuration not stated) | – | – | – | – | ·
CCOP(=O)(OCC)C(NC(=O)c1cccc(C)c1)C(Cl)(Cl)Cl (configuration not stated) | 971 | – | – | – | –
CN(C)CCSCc1nnc2n1-c1ccc(Cl)cc1C(c1ccccc1Cl)=NC2 | – | – | – | – | ·
